In ChEMBL document CHEMBL1143270, “Identification of amidoheteroaryls as potent inhibitors of mutant (V600E) B-Raf kinase with in vivo activity” (Bioorg Med Chem Lett, 2009):

How the values were obtained:
Type in all cases: ADME, organism-based
[1] = Clearance in Wistar rat at 3 mg/kg, iv and 10 mg/kg, po; conditions: in vivo
[2] = Half life in Wistar rat at 3 mg/kg, iv and 10 mg/kg, po; conditions: in vivo
[3] = Volume of distribution at steady state in Wistar rat at 3 mg/kg, iv and 10 mg/kg, po; conditions: in vivo, read-out: Vdss
[4] = Bioavailability in Wistar rat at 3 mg/kg, iv and 10 mg/kg, po; conditions: in vivo
Outline: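 Male Han Wistar rats. The iv dose was given as a DMA/PEG/saline (40/40/20) solution and the po dose as a 0.1% HPMC suspension.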

clearance [1]	half-life [2]	Vd [3]	bioavailability [4]	SMILES
60 mL/min/kg	54 min	3.1 L/kg	45%	Cc1ccc(NC(=O)c2cccc(C(C)(C)C#N)c2)cc1C(=O)Nc1cncc(Cl)c1
64 mL/min/kg	42 min	2.7 L/kg	10%	CC(=O)Nc1ccc(NC(=O)c2cc(NC(=O)c3cccc(C(C)(C)C#N)c3)ccc2C)cn1
42.5 mL/min/kg	96 min	2.5 L/kg	17%	Cc1ccc(NC(=O)c2cccc(C(C)(C)C#N)c2)cc1C(=O)Nc1cccnc1
75.5 mL/min/kg	36 min	2.3 L/kg	–	Cc1ccc(NC(=O)c2cccc(C(C)(C)C#N)c2)cc1C(=O)Nc1ccc(N)nc1

Continued, compound first:

SMILES	clearance [1]	half-life [2]	Vd [3]	bioavailability [4]
Cc1ccc(NC(=O)c2cccc(C(F)(F)F)c2)cc1C(=O)Nc1cnc(N)c(Cl)c1	8 mL/min/kg	96 min	1 L/kg	78%
COc1cncc(NC(=O)c2cc(NC(=O)c3cccc(C(C)(C)C#N)c3)ccc2C)c1	56 mL/min/kg	30 min	1.7 L/kg	–
Cc1ccc(NC(=O)c2cccc(C(C)(C)C#N)c2)cc1C(=O)Nc1cnc(N)c(Cl)c1	9.5 mL/min/kg	60 min	0.8 L/kg	30%
Cc1cncc(NC(=O)c2cc(NC(=O)c3cccc(C(C)(C)C#N)c3)ccc2C)c1	32.5 mL/min/kg	48 min	1.4 L/kg	4%
Nc1ncc(NC(=O)c2cc(NC(=O)c3cccc(C(F)(F)F)c3)ccc2Cl)cc1Cl	11 mL/min/kg	84 min	1.2 L/kg	96%
CNc1ccc(NC(=O)c2cc(NC(=O)c3cccc(C(C)(C)C#N)c3)ccc2C)cn1	53.5 mL/min/kg	36 min	1.7 L/kg	15%
Cc1ccc(NC(=O)c2cc(NC(=O)c3cccc(C(C)(C)C#N)c3)ccc2C)cn1	47.5 mL/min/kg	48 min	2.9 L/kg	73%
